Assay [1] has as its system Hamster. Briefly: Hypocholesterolemic effect in high cholesterol-fed hamster assessed as reduction in plasma total cholesterol at 50 mg/kg, po for 7 days. The class given is functional, Cricetinae. Also on record: scale not given: the % may be the effect or the level left. In outline: (§1)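 Blood was collected at sacrifice on the last dosing day for lipid analysis. Plasma total cholesterol and HDL-C were measured by a commercial kit using a modified cholesterol oxidase method.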

In assay [2] the test system is Hamster. The experiment in a line: Hypocholesterolemic effect in high cholesterol-fed hamster assessed as increase in HDL-cholesterol at 50 mg/kg, po for 7 days. Format: functional, Cricetinae. A digest of the protocol: as §1

For `O=C1[C@H](CC[C@H](O)c2ccc(F)cc2)[C@@H](c2ccc(O)cc2)N1c1ccc(F)cc1` [EZETIMIBE], the Activity was 48.7% in the assay with Hamster [1] and 37.3% in the assay on Hamster [2].
For `COc1ccc([C@@H]2[C@@H](CCC(O)(c3ccccc3)c3ccccc3)C(=O)N2c2ccc(F)cc2)cc1` (relative stereo) the same measures were 16.3% and 35%.
Take `COc1ccc([C@@H]2[C@@H](CCC(=O)Nc3ccc(C)cc3)C(=O)N2c2ccc(OC)cc2)cc1`: the Activity with Hamster [1] (50 mg/kg) was 28.1%; in the assay on Hamster [2] (50 mg/kg), 21.7%.
As to `COc1ccc(N2C(=O)[C@H](CCC(O)(c3ccc(F)cc3)c3ccc(F)cc3)[C@H]2c2cc3c(cc2Br)OCO3)cc1`, the Activity in the assay with Hamster [1] stood at 19.8%; in the assay with Hamster [2], 31.8%.
For `O=C1[C@H](CCC(O)(c2ccccc2)c2ccccc2)[C@@H](c2ccc3c(c2)OCO3)N1c1ccc(Cl)cc1` (relative stereo), in that order: 28.7% and 11.4%.
For the compound `COc1ccc([C@@H]2[C@@H](CCC(=O)Nc3ccc(C)cc3)C(=O)N2c2ccc(C)cc2)cc1` (relative stereo), the Activity with Hamster [1] was 18.7%; with Hamster [2], 23.9%.
For `Cc1ccccc1N1C(=O)[C@H](CCC(O)(c2ccc(F)cc2)c2ccc(F)cc2)[C@H]1c1ccc2c(c1)OCO2` the same measures were 10.4% and 24.8%.
For `COc1ccc([C@@H]2[C@@H](CCC(=O)Nc3ccc(Cl)cc3)C(=O)N2c2ccc(C)cc2)cc1` the same measures were 31.6% and 13.7%.
On to `COc1ccc([C@@H]2[C@@H](CCC(O)(c3ccccc3)c3ccccc3)C(=O)N2c2ccccc2C)cc1`, for which the results for the Activity in the assay with Hamster [1] and with Hamster [2] were 34.8% and 14.5%, respectively.
For `COc1ccc([C@@H]2[C@@H](CCC(O)(c3ccc(F)cc3)c3ccc(F)cc3)C(=O)N2c2ccc(Br)cc2)cc1` (relative stereo), in that order: 11.2% and 32.9%.
As to `COc1ccc([C@H]2[C@H](CCC(=O)Nc3ccc(Cl)cc3)C(=O)N2c2ccc(C)cc2)cc1` (relative stereo), the results for the Activity with Hamster [1] and in the assay with Hamster [2] were 26.3% and 17.8%, respectively.
Consider `COc1ccc([C@@H]2[C@@H](CCC(=O)Nc3ccc(C)cc3)C(=O)N2c2ccccc2)cc1` (relative stereo), for which the Activity with Hamster [2] (50 mg/kg) turned out to be 13.9%.
`COc1ccc([C@@H]2[C@@H](CCC(=O)Nc3ccc(Cl)cc3)C(=O)N2c2ccc(OC)cc2)cc1` (relative stereo): the Activity in the assay on Hamster [1] is given as 16.3%; in the assay with Hamster [2], 20.1%.
On to `COc1ccc([C@@H]2[C@@H](CCC(=O)Nc3ccc(C)cc3)C(=O)N2c2ccc(OC)cc2)cc1` (relative stereo), for which the Activity in the assay on Hamster [1] (50 mg/kg) came out at 20.9%; in the assay with Hamster [2] (50 mg/kg), 12.4%.
For `COc1ccc([C@@H]2[C@@H](CCC(=O)Nc3ccc(C)cc3)C(=O)N2c2ccccc2)cc1`, in the assay with Hamster [2] (50 mg/kg), the Activity turned out to be 22.1%.
